Results from different studies.
Compare with care: the assays were run in different laboratories.
Target: Activated CDC42 kinase 1 (TNK2, Homo sapiens, UniProt Q07912)

SMILES	effect on	action	technique	concentration	quantity	value
O=C(Nc1cnn(-c2csc(C(=O)NC3COC3)c2)c1)Nc1c(F)cccc1Cl	enzyme activity	inhibitor		5 µM	remaining activity	94.6%
CC(C)(O)[C@H]1CC[C@H](Nc2ccc3ncc(-c4cccc(C(F)(F)F)c4)n3n2)CC1	enzyme activity	inhibitor		1 µM	remaining activity	5.31%
COc1ccc2cc(OCC3(C(=O)O)CN(C(=O)c4ccc(F)cc4)C3)ccc2c1	cell-free assay		competition with immobilised ligand	1 µM	remaining binding	100%
CNC(=O)c1ccccc1Nc1cc(Nc2ccc(N3CCOCC3)cc2OC)ncc1C(F)(F)F	enzyme activity	inhibitor		1 µM	inhibition	> 50%
COc1cccc2c(NCc3ccccc3)nc(-n3c(N)nc4ccccc43)nc12	target engagement in cells	inhibitor	chemoproteomics	20 mM	inhibition	18.9%
CNC(=O)c1ccc(Nc2ncc(C(F)(F)F)c(NCc3nccnc3N(C)S(C)(=O)=O)n2)cc1	cell-free assay		competition with immobilised ligand	0.1 µM	remaining binding	100%
Nc1ncnc2occ(-c3ccc(NC(=O)Nc4cc(C(F)(F)F)ccc4F)cc3)c12	cell-free assay	inhibitor		20 µM	remaining signal	13%
CN(C)C(=O)Cn1cc(-c2nc(C3(c4ccc(-c5cnc(N)nc5)cc4)CC3)no2)cn1	cell-free assay		competition with immobilised ligand	1 µM	remaining binding	96%
CC/C(=N\NC(=O)NCc1cccc(O)c1)c1ccc(O)c(C)c1O	enzyme activity	inhibitor		0.1 µM	inhibition	-0.3%
CC(C)(C)c1nc2c(s1)c1nc(N)ncc1c1ccc(NS(=O)(=O)c3c(F)cccc3F)c(F)c12	enzyme activity	inhibitor	radiometric	1 µM	remaining activity	75%
COc1cc2nccc(Oc3ccc(NC(=O)c4c5n(n(-c6ccc(F)cc6)c4=O)CCCC5)cc3)c2cc1OC	enzyme activity	inhibitor		0.1 µM	inhibition	6%
CC(=O)N1CCC(c2ccc(C(=O)NC(=N)N)cc2C(F)(F)F)CC1	cell-free assay		competition with immobilised ligand	1 µM	remaining binding	100%
O=C1Nc2ccc(Cl)cc2C1=Cc1cc(Cl)c(O)c(Cl)c1	cell-free assay			0.5 µM	remaining signal	32.4%
CCCCNc1ncc2c(-c3ccc(F)cc3)nn(C[C@H]3CC[C@H](N)CC3)c2n1	target engagement in cells	inhibitor	chemoproteomics	20 mM	inhibition	71.4%
Cc1cnc(NC2CCOCC2)nc1-n1cnc(C(=O)NC(CN)c2cc(F)cc(Cl)c2)c1 (stereo not drawn)	enzyme activity	inhibitor	radiometric	1 µM	remaining activity	110%
CCN(CC)c1ccc(C2=NNC(=O)CC2C)cc1[N+](=O)[O-] (stereo not drawn)	enzyme activity	inhibitor		10 µM	remaining activity	94%
CS(=O)(=O)CCNCc1ccc(-c2ccc3ncnc(Nc4ccc(OCc5cccc(F)c5)c(Cl)c4)c3c2)o1	cell-free assay			0.5 µM	remaining signal	97.5%
CCCOc1ccc([C@H]2[C@H](C(=O)O)[C@@H](c3ccc4c(c3)OCO4)CN2CC(=O)Nc2c(CC)cccc2CC)cc1	cell-free assay		competition with immobilised ligand	1 µM	remaining binding	100%
